Screening results: PubChem, Sanford-Burnham Center for Chemical Genomics
Hits are enriched below; roughly 1.1% of the tested compounds scored in any of these assays.
G6PDH counter: inhibits Leuconostoc G6PDH, flagging false hits in G6PDH-based assays; Purified L. mesenteroides G6PDH, diaphorase/resazurin coupled fluorescence, 45 min; inhibition, % at 5 µM; 200,000 compounds, 0.12% hits; AID 1020; in the data active means inhibition above about 50%
PMI activator: activators of human phosphomannose isomerase | P34949 | purified human PMI, coupled resazurin fluorescence, 20 min; hits give high values; 1 = vehicle control, 0 substrate-free wells | activation factor at 20 µM | 190,000 compounds, 0.005% hits;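 active means activation factor of 2 or more at 20 µM, relative to plate controls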
Target sequence (P34949 whole entry, looked up): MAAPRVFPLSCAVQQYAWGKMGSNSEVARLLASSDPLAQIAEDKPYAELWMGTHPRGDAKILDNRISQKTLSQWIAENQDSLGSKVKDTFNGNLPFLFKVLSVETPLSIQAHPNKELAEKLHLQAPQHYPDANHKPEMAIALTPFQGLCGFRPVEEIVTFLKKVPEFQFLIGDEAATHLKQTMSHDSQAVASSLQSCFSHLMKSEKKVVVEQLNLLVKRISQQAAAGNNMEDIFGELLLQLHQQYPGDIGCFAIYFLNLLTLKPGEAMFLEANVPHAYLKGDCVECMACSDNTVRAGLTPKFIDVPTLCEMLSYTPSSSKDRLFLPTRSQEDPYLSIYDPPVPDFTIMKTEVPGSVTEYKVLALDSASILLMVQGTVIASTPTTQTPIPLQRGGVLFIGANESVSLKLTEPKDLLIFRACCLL
Diaph act CS: counter-screen for diaphorase-based assays: diaphorase activators and chemical reducers. Diaphorase/resazurin coupled assay, resorufin fluorescence, 16 min; hits give high values; 1 = vehicle wells, 0 = NADH-free wells. 190,000 compounds, 0.005% hits. AID 1229. activation factor at 20 µM;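 active means diaphorase activity raised at least twofold by the compound at 20 µM; inactive means activation factor below 2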
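Material: purified diaphorase enzyme from Clostridium kluyveri; Also added: 0.114 mM NADH and 0.1 mM resazurin, final amounts; Doses: single compound dose of 20 µM, 1% DMSO final; Times: 16 min enzyme reaction, ambient temperature; Detection: resorufin fluorescence, excitation 544 nm, emission 590 nm; Measure: increased resorufin signal from activators or reducing compounds.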
Diaph inh CS: counter-screen for diaphorase-based assays: diaphorase inhibitors and chemical oxidizers; inhibition, % at 20 µM; AID 1217; 190,000 compounds, 0.69% hits; diaphorase resazurin-to-resorufin fluorescence, NADH, 16 min; bacterial (C. kluyveri) enzyme, not human;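 active means primary screen inhibition at 20 µM above a set limit, cut at about 50% in these data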;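 further: plate controls were DMSO with full reaction for no effect and wells lacking NADH for full effect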
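Assay system: diaphorase enzyme from Clostridium kluyveri. Quantity: enzyme working solution with 0.14 U/mL diaphorase. Schedule: reaction incubation of 16 min at room temperature. Technique: resorufin fluorescence, excitation 544 nm, emission 590 nm. Controls: No-NADH positive control and DMSO neutral control.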
PMI act satM6P: increases human PMI activity with near-saturating mannose 6-phosphate; P34949; coupled PMI enzyme assay, resazurin fluorescence, 20 min; hits give high values; 1 = untreated enzyme, 0 = substrate-free blank; 190,000 compounds, 0.34% hits; activation factor at 20 µM;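 active means activation factor of 2 or more at 20 µM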
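Test system: human phosphomannose isomerase with PGI, G6PDH, diaphorase coupling enzymes; Amount: PMI at 15 ng/mL final; Reagent: Mannose-6-phosphate 1.0 mM (near-saturating) plus 0.22 mM NADP+; Timing: 20 min, room temperature; Technique: resorufin fluorescence at Ex 544/Em 590 nm; Dosing: 20 µM single dose.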
* marks the source's active call; other numbers are inactive results.

Results for Cc1ccc2cc(C)c3nnc(SCC(=O)N4CCN(C(=O)c5ccco5)CC4)n3c2c1 ?
G6PDH counter: 6.5; PMI activator: 1; Diaph act CS: 0.5; Diaph inh CS: 51.2*; PMI act satM6P: 0.9

How did COc1ccc(/C=N/NC(=O)c2cccc(NC(C)=O)c2)c(C(=O)O)c1OC do in these assays?
G6PDH counter: 1.8; PMI activator: 1.1; Diaph act CS: 0.9; Diaph inh CS: 5.5; PMI act satM6P: 1.1

Results for O=c1cc(CN2CCCc3ccccc32)nc2sccn12 ?
G6PDH counter: 9.7; PMI activator: 1.8; Diaph act CS: 0.9; Diaph inh CS: 6.8; PMI act satM6P: 2.1*

Results for COc1cccc(C(=O)NCCSc2ccc(F)cc2)c1 ?
G6PDH counter: -1.3; PMI activator: 1.1; Diaph act CS: 0.4; Diaph inh CS: 56.3*; PMI act satM6P: 1.1

Results for Nc1cc(-c2ccncc2)c[nH]c1=O ?
G6PDH counter: 38.0; PMI activator: 0.5; Diaph act CS: 0.3; Diaph inh CS: 65.6*; PMI act satM6P: 0.3

Results for O=C1C(Nc2ccccc2)=C/C(=N/S(=O)(=O)c2cccs2)c2ccccc21 ?
G6PDH counter: 45.5; PMI activator: 1.2; Diaph act CS: 1; Diaph inh CS: 1.3; PMI act satM6P: 0.6

What do the screens show for `Cc1ccc(S(=O)(=O)Nc2ccccc2C(=O)Nc2nc(-c3ccc(F)cc3)cs2)cc1`?
G6PDH counter: 12.7; PMI activator: 1; Diaph act CS: 0.9; Diaph inh CS: 12.8; PMI act satM6P: 1.1

How did COc1ccc(C(=O)N2CCc3ccccc32)cc1 do in these assays?
G6PDH counter: -5.2; PMI activator: 1.1; Diaph act CS: 0.9; Diaph inh CS: 6.8; PMI act satM6P: 1.1

What do the screens show for `COCCCn1c(C)nnc1-c1cnn(-c2ccccc2)c1N`?
G6PDH counter: 5.0; PMI activator: 1.1; Diaph act CS: 0.9; Diaph inh CS: 10.2; PMI act satM6P: 1

How did COC(=O)c1ccc(S(=O)(=O)N2CCCCCC2)cc1 do in these assays?
G6PDH counter: -0.2; PMI activator: 1; Diaph act CS: 0.8; Diaph inh CS: 15.7; PMI act satM6P: 0.9

What do the screens show for `c1coc(C2Nc3cccc4cccc(c34)N2)c1`?
G6PDH counter: 21.3; PMI activator: 0.9; Diaph act CS: 0.3; Diaph inh CS: 69.9*; PMI act satM6P: 1.3

Results for O=C(O)COc1ccccc1C(Nc1cccnc1)c1cc(Cl)c2cccnc2c1O (stereo unspecified) ?
G6PDH counter: 23.2; PMI activator: 0.7; Diaph act CS: 0.4; Diaph inh CS: 60.7*; PMI act satM6P: 0.7

How did O=c1c2oc3ccccc3c2[nH]c(=S)n1-c1ccc(F)cc1 do in these assays?
G6PDH counter: -1.1; PMI activator: 1.4; Diaph act CS: 0.4; Diaph inh CS: 59.0*; PMI act satM6P: 1

What do the screens show for `COc1ccc2nc(-n3c(O)c(C4=c5ccccc5=NC4=O)[nH]c3=S)sc2c1`?
G6PDH counter: -14.6; PMI activator: 1; Diaph act CS: 0.5; Diaph inh CS: 52.0*; PMI act satM6P: 1

What do the screens show for `COc1ccc(N(CCCN2C(=O)c3cccc4cccc(c34)C2=O)C(=O)c2cccs2)cc1`?
G6PDH counter: 5.5; PMI activator: 0.9; Diaph act CS: 0.3; Diaph inh CS: 66.6*; PMI act satM6P: 0.9

Results for Cc1cc(C=O)c(C)n1-c1ccc(N2CCOCC2)cc1 ?
G6PDH counter: 13.7; PMI activator: 1; Diaph act CS: 0.9; Diaph inh CS: 7.0; PMI act satM6P: 0.9

How did Cc1c(C(=O)O)cccc1-c1ccc(/C=N/Nc2ccc(Br)cc2)o1 do in these assays?
G6PDH counter: 5.0; PMI activator: 1.6; Diaph act CS: 0.8; Diaph inh CS: 16.1; PMI act satM6P: 2.2*

How did O=[N+]([O-])c1ccc(Cl)c(/C=N/NC(=S)Nc2ccccc2)c1 do in these assays?
G6PDH counter: 1.4; PMI activator: 0.3; Diaph act CS: 0.9; Diaph inh CS: 6.9; PMI act satM6P: 1

What do the screens show for `COc1ccc(NC(=O)CC2Nc3cccc4cccc(c34)NC2=O)cc1` (stereo unspecified)?
G6PDH counter: 23.2; PMI activator: 0.8; Diaph act CS: 0.2; Diaph inh CS: 75.2*; PMI act satM6P: 0.7

What do the screens show for `O=C(CCCOc1ccc(Cl)cc1Cl)NN1CCOCC1`?
G6PDH counter: 2.7; PMI activator: 1; Diaph act CS: 1; Diaph inh CS: -2.6; PMI act satM6P: 0.9

What do the screens show for `O=c1[nH]c2sc3c(c2c(=O)n1Cc1ccccc1)CCC3`?
G6PDH counter: 5.6; PMI activator: 0.9; Diaph act CS: 0.8; Diaph inh CS: 22.3; PMI act satM6P: 0.9

What do the screens show for `COc1ccc(NC2CC(=O)N(C(C)C)C2=O)cc1` (stereo unspecified)?
G6PDH counter: -10.2; PMI activator: 0.8; Diaph act CS: 0.9; Diaph inh CS: 5.7; PMI act satM6P: 0.9

What do the screens show for `CC(C)N(CC#CCC(O)(c1ccccc1)C1CCCC1)CCO` (stereo unspecified)?
G6PDH counter: 11.9; PMI activator: 0.4; Diaph act CS: 0.4; Diaph inh CS: 60.4*; PMI act satM6P: 1

What do the screens show for `O=C(COc1ccccc1O)N1CCN(C(=O)c2ccco2)CC1`?
G6PDH counter: 6.1; PMI activator: 1; Diaph act CS: 0.9; Diaph inh CS: 6.6; PMI act satM6P: 1

What do the screens show for `Oc1c(CN2CCOCC2)ccc2ccccc12`?
G6PDH counter: 60.0*; PMI activator: 0.5; Diaph act CS: 0.6; Diaph inh CS: 40.9; PMI act satM6P: 0.3

How did CCOC(=O)c1ccc(N=C2SC(C(=O)NCCc3ccccc3)CC(=O)N2C)cc1 (stereo unspecified) do in these assays?
G6PDH counter: -8.2; PMI activator: 0.9; Diaph act CS: 0.5; Diaph inh CS: 53.5*; PMI act satM6P: 0.9

How did CCN=c1scc(C)n1/N=C/c1cc(Br)c(O)c(Br)c1 do in these assays?
G6PDH counter: -4.7; PMI activator: 1.2; Diaph act CS: 0.8; Diaph inh CS: 25.0; PMI act satM6P: 1.1

Results for COc1ccc(C(=O)N/N=C/c2ccc(OC)c(CN3CCc4cc(OC)c(OC)cc4C3C)c2)cc1 (stereo unspecified) ?
G6PDH counter: -2.2; PMI activator: 0.9; Diaph act CS: 1.1; Diaph inh CS: -13.7; PMI act satM6P: 1

How did COc1ccccc1C(=O)NCC(=O)N/N=C/c1cn[nH]c1-c1ccccc1 do in these assays?
G6PDH counter: -0.1; PMI activator: 1.1; Diaph act CS: 1; Diaph inh CS: -2.2; PMI act satM6P: 1.1

How did COc1ccc(N2CCN(Cc3nc(-c4ccccc4)no3)CC2)cc1 do in these assays?
G6PDH counter: 9.5

How did Cc1cccnc1NCc1ccc(O)c2ncccc12 do in these assays?
G6PDH counter: 25.1; PMI activator: 0.5; Diaph act CS: 0.2; Diaph inh CS: 77.2*; PMI act satM6P: 0.4
